Key:
KB = experiment: Cytotoxicity against human KB cells after 48 hrs by MTT assay; format: functional, cell-based
A2780 = experiment: Cytotoxicity against human A2780 cells after 48 hrs by MTT assay; format: functional, cell-based; conditions: A2780, 48 h
Bel-7402 = experiment: Cytotoxicity against human Bel7402 cells after 48 hrs by MTT assay; format: functional, cell-based; conditions: Bel-7402, 48 h
[1] = Cytotoxicity against estrogen receptor-negative human […] cells expressing p53 mutant after 48 hrs by SRB assay; format: functional, cell-based
Procedure, shortened: (§1)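 Cell lines came from CCRC, Taiwan. Cells were seeded at about 5 × 10^3 per well and left overnight. They were then given serum-free medium containing 0-10 μM compound (0.08-10 μM serial dilutions) for 48 h at 37 °C. Cells were fixed with TCA (10% final), stained with SRB (0.4% final), and the dye was dissolved in 10 mM Tris with A515 read. IC50 was taken from a fitted log concentration-response curve.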

A549 = experiment: Cytotoxicity against human A549 cells expressing wild type p53 after 48 hrs by SRB assay; format: functional, cell-based; conditions: A549, 48 h; procedure, shortened: as §1
HepG2 = experiment: Cytotoxicity against human HepG2 cells expressing wild type p53 after 48 hrs by SRB assay; format: functional, cell-based; conditions: HepG2, 48 h; procedure, shortened: as §1
HeLa = experiment: Cytotoxicity against p53-deficient human HeLa cells after 48 hrs by SRB assay; format: functional, cell-based; procedure, shortened: as §1
HT-29 = experiment: Cytotoxicity against human HT-29 cells expressing p53 mutant after 48 hrs by SRB assay; format: functional, cell-based; conditions: HT-29, 48 h; procedure, shortened: as §1
AGS = experiment: Cytotoxicity against human AGS cells expressing wild type p53 after 48 hrs by SRB assay; format: functional, cell-based; procedure, shortened: as §1
MCF7 = experiment: Cytotoxicity against estrogen receptor-positive human MCF7 cells expressing wild type p53 after 48 hrs by SRB assay; format: functional, cell-based; conditions: MCF7, 48 h; procedure, shortened: as §1
[2] = Cytotoxicity against p53-deficient human Hep3B cells after 48 hrs by SRB assay; format: functional, cell-based, Hep 3B2; procedure, shortened: as §1
PC-3 = experiment: Cytotoxicity against p53-deficient human PC3 cells after 48 hrs by SRB assay; format: functional, cell-based; conditions: PC-3, 48 h; procedure, shortened: as §1
U-937 = experiment: Cytotoxicity against human U937 cells expressing p53 mutant after 48 hrs by SRB assay; format: functional, cell-based; conditions: U-937, 48 h
THP-1 = experiment: Cytotoxicity against human THP1 cells expressing p53 mutant after 48 hrs by SRB assay; format: functional, cell-based; conditions: THP-1, 48 h
K562 = experiment: Cytotoxicity against p53-deficient human K562 cells after 48 hrs by SRB assay; format: functional, cell-based; conditions: K562, 48 h

Row | SMILES | IC50 (KB) | IC50 (A2780) | IC50 (Bel-7402) | GI50 [1] | IC50 [1] | GI50 (A549) | IC50 (A549) | GI50 (HepG2) | IC50 (HepG2) | GI50 (HeLa) | IC50 (HeLa) | GI50 (HT-29) | IC50 (HT-29) | GI50 (AGS) | IC50 (AGS) | GI50 (MCF7) | IC50 (MCF7) | GI50 [2] | IC50 [2] | GI50 (PC-3) | further results
1 | CCn1cc(-c2nc3ccccc3[nH]2)c(=O)c2cc(F)c(N3CCNC(C)C3)c(F)c21 (centres undefined) | 19.1 µM | 11.6 µM | 30.2 µM |  |  |  |  |  |  |  |  |  |  |  |  |  |  |  |  |  | 
2 | CCn1cc(-c2nc3ccc(Cl)cc3[nH]2)c(=O)c2cc(F)c(N3CCNCC3)cc21 | 1.6 µM | 4.9 µM | 2.8 µM | 0.9 µM | 2.3 µM | 1 µM | 0.5 µM | 1.8 µM | 3.7 µM | 1.2 µM | 4.2 µM | 1.8 µM | 4.7 µM | 4.5 µM | 1 µM | 4.2 µM | 4.5 µM | 0.9 µM | 2.3 µM | 3.3 µM | IC50 (PC-3): 4.8 µM; IC50 (U-937): 4.2 µM; IC50 (THP-1): 2.8 µM; IC50 (K562): 2.7 µM
3 | CCn1cc(-c2nc3ccccc3[nH]2)c(=O)c2cc(F)c(N3CCNCC3)nc21 | 2 µM | 4.8 µM | 4.1 µM | 3.3 µM | 10 µM | 4.9 µM | 7.8 µM | 6.8 µM | 9.1 µM | 6.4 µM | 10 µM | > 10 µM | > 10 µM | 2.1 µM | 6.6 µM | 8.3 µM | 9.5 µM | 3.7 µM | 7.8 µM | > 10 µM | IC50 (PC-3): > 10 µM; IC50 (U-937): > 10 µM; IC50 (THP-1): > 10 µM; IC50 (K562): 9.1 µM
4 | CCn1cc(-c2nc3ccc([N+](=O)[O-])cc3o2)c(=O)c2cc(F)c(Cl)cc21 | 0.5 µM |  | 1.8 µM |  |  |  |  |  |  |  |  |  |  |  |  |  |  |  |  |  | 
5 | CCn1cc(-c2nc3ccccc3o2)c(=O)c2cc(F)c(N3CCN(C)CC3)cc21 | 87.4 µM | 0.7 µM | 2 µM |  |  |  |  |  |  |  |  |  |  |  |  |  |  |  |  |  | 
6 | CCn1cc(-c2nc3ccc([N+](=O)[O-])cc3s2)c(=O)c2cc(F)c(N3CCNCC3)cc21 | 0.7 µM | 0.7 µM | 1.8 µM |  |  |  |  |  |  |  |  |  |  |  |  |  |  |  |  |  | 
7 | CCn1cc(-c2nc3ccc(N)cc3[nH]2)c(=O)c2cc(F)c(N3CCN(C)CC3)cc21 | > 50 µM | > 50 µM | > 50 µM | > 10 µM | > 10 µM | 1 µM | > 10 µM | > 10 µM | > 10 µM | > 10 µM | > 10 µM | > 10 µM | > 10 µM | 10 µM | > 10 µM | > 10 µM | > 10 µM | > 10 µM | > 10 µM | > 10 µM | IC50 (PC-3): > 10 µM; IC50 (U-937): > 10 µM; IC50 (THP-1): > 10 µM; IC50 (K562): > 10 µM
8 | CCn1cc(-c2nc3ccc(N)cc3[nH]2)c(=O)c2cc(F)c(N3CCNCC3)cc21 | 35.4 µM | 51.5 µM | 92.1 µM | > 10 µM | > 10 µM | > 10 µM | > 10 µM | > 10 µM | > 10 µM | > 10 µM | > 10 µM | > 10 µM | > 10 µM | 7.8 µM | 10 µM | > 10 µM | > 10 µM | > 10 µM | > 10 µM | > 10 µM | IC50 (PC-3): > 10 µM; IC50 (U-937): > 10 µM; IC50 (THP-1): 10 µM; IC50 (K562): > 10 µM
9 | CCn1cc(-c2nc3ccc([N+](=O)[O-])cc3s2)c(=O)c2cc(F)c(N3CCNCC3)nc21 | 179 µM | 200 µM | 24.6 µM |  |  |  |  |  |  |  |  |  |  |  |  |  |  |  |  |  | 
10 | CCn1cc(-c2nc3ccc([N+](=O)[O-])cc3s2)c(=O)c2cc(F)c(N3CCNC(C)C3)c(F)c21 (centres undefined) | 4.7 µM | 3.3 µM | 4.1 µM | 2.3 µM | 7.4 µM | 1.5 µM | 7 µM | 0.9 µM | 3.6 µM | 1.7 µM | 9.9 µM | 1 µM | 5 µM | 3.3 µM | 5.4 µM | > 10 µM | > 10 µM | 0.6 µM | 1.4 µM | 2.7 µM | IC50 (PC-3): 10 µM; IC50 (U-937): > 10 µM; IC50 (THP-1): > 10 µM; IC50 (K562): > 10 µM
11 | CCn1cc(-c2nc3ccccc3[nH]2)c(=O)c2cc(F)c(N3CCN(C)CC3)cc21 | 36.7 µM |  |  |  |  |  |  |  |  |  |  |  |  |  |  |  |  |  |  |  | 
12 | CCn1cc(-c2nc3ccc([N+](=O)[O-])cc3[nH]2)c(=O)c2cc(F)c(N3CCNCC3)cc21 | 1.1 µM | 1.6 µM | 2.1 µM |  |  |  |  |  |  |  |  |  |  |  |  |  |  |  |  |  | 
13 | CCn1cc(-c2nc3ccccc3s2)c(=O)c2cc(F)c(N3CCNC(C)C3)c(F)c21 (centres undefined) | 24.3 µM | 9.8 µM | 15 µM |  |  |  |  |  |  |  |  |  |  |  |  |  |  |  |  |  | 
14 | CCn1cc(-c2nc3ccccc3o2)c(=O)c2cc(F)c(N3CCNCC3)nc21 | 11.7 µM | 15.3 µM | 16.8 µM |  |  |  |  |  |  |  |  |  |  |  |  |  |  |  |  |  | 

From ChEMBL document CHEMBL1153527, “Discovery of a novel series of quinolone and naphthyridine derivatives as potential topoisomerase I inhibitors by scaffold modification” (J Med Chem, 2009)
